# Reference: ChEMBL document CHEMBL1795235, “Quercetin diacylglycoside analogues showing dual inhibition of DNA gyrase and topoisomerase IV as novel antibacterial agents” (J Med Chem, 2011)
# Assays:
# Staphylococcus aureus [1] = test: Antibacterial activity against methicillin-susceptible Staphylococcus aureus 209P after 24 hrs by microdilution method; type: functional
# Procedure, shortened: (§1)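 Broth microdilution in Mueller-Hinton broth with 0.85% NaCl, inoculum about 10^5 CFU per 100 μL. Compounds were diluted in water from 25.6 mg/mL stocks to final 2-fold series of 0.062–128 μg/mL. Plates were incubated 24 h at 35 °C. MIC was the lowest concentration at which all triplicate wells were clear, from three independent determinations.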
# Enterococcus [2] = test: Antibacterial activity against vancomycin resistant Enterococcus FN-1 after 24 hrs by microdilution method; type: functional; conditions: FN-1, 24 h; procedure, shortened: as §1
# Enterococcus [3] = test: Antibacterial activity against vancomycin resistant Enterococcus NCTC 12201 after 24 hrs by microdilution method; type: functional; conditions: NCTC 12201, 24 h; procedure, shortened: as §1
# Staphylococcus aureus [4] = test: Antibacterial activity against vancomycin-intermediate Staphylococcus aureus Mu50 after 24 hrs by microdilution method; type: functional; conditions: Mu50, 24 h; procedure, shortened: as §1
# Staphylococcus aureus [5] = test: Antibacterial activity against methicillin-resistant Staphylococcus aureus OM481 after 24 hrs by microdilution method; type: functional; conditions: OM481, 24 h; procedure, shortened: as §1
# Staphylococcus aureus [6] = test: Antibacterial activity against methicillin-resistant Staphylococcus aureus OM584 after 24 hrs by microdilution method; type: functional; conditions: OM584, 24 h; procedure, shortened: as §1
# Staphylococcus aureus [7] = test: Antibacterial activity against methicillin-resistant Staphylococcus aureus N315 after 24 hrs by microdilution method; type: functional; conditions: N315, 24 h; procedure, shortened: as §1
# Staphylococcus aureus [8] = test: Antibacterial activity against methicillin-resistant Staphylococcus aureus COL after 24 hrs by microdilution method; type: functional; procedure, shortened: as §1
# Streptococcus pneumoniae = test: Antibacterial activity against Streptococcus pneumoniae R6 after 24 hrs by microdilution method; type: functional; conditions: R6, 24 h
# Procedure, shortened: (§2)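 Broth microdilution in Mueller-Hinton broth with 0.85% NaCl, inoculum about 10^5 CFU per 100 μL. Compounds diluted from 25.6 mg/mL stocks in water to 2-fold series, final 0.062–128 μg/mL. […] Three independent determinations.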
# Pseudomonas aeruginosa = test: Antibacterial activity against Pseudomonas aeruginosa PAO1 after 24 hrs by microdilution method; type: functional; conditions: PAO1, 24 h; procedure, shortened: as §2
# Escherichia coli = test: Antibacterial activity against Escherichia coli K-12 after 24 hrs by microdilution method; type: functional; conditions: K-12, 24 h; procedure, shortened: as §2
# [9] = Inhibition of Escherichia coli DNA gyrase assessed as inhibition of pBR322 supercoiling by densitometry
# Procedure, shortened: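 One unit of E. coli gyrase with 0.5 μg relaxed pBR322 DNA, 37 °C, 30 min. Stopped with sucrose/EDTA dye, run on 1.0% agarose in TAE. IC50 from densitometry via log-interpolation equation.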
# [10] = Inhibition of Staphylococcus aureus DNA Topoisomerase 4-mediated decatenation of kDNA after 30 mins by densitometry
# Procedure, shortened: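 Purchased S. aureus topoIV, one unit with 200 ng kDNA, 37 °C, 30 min. Products resolved on 1.0% agarose in TAE. IC50 of decatenation from densitometry by interpolation equation, at least three determinations.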
# [11] = Inhibition of Escherichia coli DNA topoisomerase 4 subunit ParC/DNA topoisomerase 4 subunit ParE-mediated decatenation of kDNA by densitometry
# Procedure, shortened: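 Purchased E. coli topoIV kit enzyme, one unit with 200 ng kDNA, 37 °C, 30 min. Buffer: 50 mM HEPES-KOH pH 7.6, 5 mM magnesium acetate, 100 mM potassium glutamate, 10 mM DTT, 1 mM ATP, 40% glycerol. Gel on 1.0% agarose in TAE. IC50 of decatenation from densitometry by interpolation equation, at least three determinations.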
# Mus musculus [12] = test: Toxicity in mouse at 100 mg/kg, iv administered for 4 days assessed as transient seizure like reaction measured after 10 mins of compound administration; type: organism-based; parameters: dose 100 mg/kg, route intravenous; conditions: in vivo
# Mus musculus [13] = test: Toxicity in mouse at 100 mg/kg, iv administered for 4 days assessed as transient seizure like reaction measured after 1 day of compound administration; type: organism-based; parameters: dose 100 mg/kg, route intravenous; conditions: in vivo, 24 h
# Mus musculus [14] = test: Toxicity in iv dosed mouse assessed as incidence of mortality measured 14 days post dose; type: organism-based; conditions: in vivo, 336 h
# Procedure, shortened: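 Male mice (n = 4), 15–30 g, given water only for 12 h beforehand. Dosed intravenously by tail vein in 50% PEG in saline at 10, 50 or 100 mg/kg/day for 4 days (total dose volume 20 mL/kg). Weight gain, mobility and mortality were observed up to 14 days.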
# [15] = Ratio IC50 for Escherichia coli DNA topoisomerase 4 ParC/DNA topoisomerase 4 subunit ParE-mediated decatenation of kDNA to IC50 for Staphylococcus aureus DNA topoisomerase 4 subunit B-mediated decatenation of kDNA
# Mus musculus [16] = test: Toxicity in mouse at 10 mg/kg, iv administered for 4 days measured after 14 days; type: organism-based; parameters: dose 10 mg/kg, route intravenous; conditions: in vivo, 336 h
# Mus musculus [17] = test: Toxicity in mouse at 50 mg/kg, iv administered for 4 days measured after 14 days; type: organism-based; parameters: dose 50 mg/kg, route intravenous; conditions: in vivo, 336 h
# [18] = Intestinal absorption in Wistar rat at 1 mg/mL, injected into small intestine, measured after 1 hr by UV-spectrophotometric analysis; conditions: in situ, intestinal injection
# Enterococcus [19] = test: Ratio MIC for vancomycin to compound for vancomycin-resistant Enterococcus FN-1; type: functional
Structure (SMILES),MIC (Staphylococcus aureus [1]),MIC (Enterococcus [2]),MIC (Enterococcus [3]),MIC (Staphylococcus aureus [4]),MIC (Staphylococcus aureus [5]),MIC (Staphylococcus aureus [6]),MIC (Staphylococcus aureus [7]),MIC (Staphylococcus aureus [8]),MIC (Streptococcus pneumoniae),MIC (Pseudomonas aeruginosa),MIC (Escherichia coli),IC50 [9],IC50 [10],IC50 [11],also measured
CCCc1ccc(C(=O)OC[C@H]2O[C@@H](Oc3c(-c4ccc(O)c(O)c4)oc4cc(O)cc(O)c4c3=O)[C@H](OC(=O)c3ccc(CCC)cc3)[C@@H](O)[C@H]2O)cc1,2 µg/mL,8 µg/mL,4 µg/mL,4 µg/mL,4 µg/mL,4 µg/mL,2 µg/mL,16 µg/mL,2 µg/mL,> 128 µg/mL,> 128 µg/mL,770 nM,1930 nM,10.9 µM,
Cc1ccc(CCC(=O)OC[C@H]2O[C@@H](Oc3c(-c4ccc(O)c(O)c4)oc4cc(O)cc(O)c4c3=O)[C@H](OC(=O)CCc3ccc(C)cc3)[C@@H](O)[C@H]2O)cc1,0.25 µg/mL,0.5 µg/mL,0.5 µg/mL,0.5 µg/mL,0.25 µg/mL,0.25 µg/mL,0.25 µg/mL,1 µg/mL,0.25 µg/mL,> 128 µg/mL,> 128 µg/mL,2090 nM,1490 nM,9.46 µM,
O=C(CCc1ccc(F)cc1)OC[C@H]1O[C@@H](Oc2c(-c3ccc(O)c(O)c3)oc3cc(O)cc(O)c3c2=O)[C@H](OC(=O)CCc2ccc(F)cc2)[C@@H](O)[C@H]1O,0.13 µg/mL,0.25 µg/mL,0.25 µg/mL,0.5 µg/mL,0.13 µg/mL,0.13 µg/mL,0.13 µg/mL,0.5 µg/mL,0.13 µg/mL,> 128 µg/mL,> 128 µg/mL,780 nM,220 nM,9.16 µM,Activity (Mus musculus [12]): Toxic; Activity (Mus musculus [13]): Non-toxic; Activity (Mus musculus [14]): Non-toxic; Ratio IC50 [15]: 40; Activity (Mus musculus [16]): Non-toxic; Activity (Mus musculus [17]): Non-toxic; Fa at 1 h [18]: 76.6%
CCOc1ccc(C(=O)OC[C@H]2O[C@@H](Oc3c(-c4ccc(O)c(O)c4)oc4cc(O)cc(O)c4c3=O)[C@H](OC(=O)c3ccc(OCC)cc3)[C@@H](O)[C@H]2O)cc1,4 µg/mL,8 µg/mL,8 µg/mL,4 µg/mL,4 µg/mL,4 µg/mL,8 µg/mL,16 µg/mL,4 µg/mL,> 128 µg/mL,> 128 µg/mL,430 nM,1780 nM,11.3 µM,
O=C(CCc1ccc(O)cc1)OC[C@H]1O[C@@H](Oc2c(-c3ccc(O)c(O)c3)oc3cc(O)cc(O)c3c2=O)[C@H](OC(=O)CCc2ccc(O)cc2)[C@@H](O)[C@H]1O,2 µg/mL,4 µg/mL,4 µg/mL,2 µg/mL,1 µg/mL,1 µg/mL,2 µg/mL,4 µg/mL,4 µg/mL,> 128 µg/mL,> 128 µg/mL,2390 nM,1590 nM,10.9 µM,
CCOc1ccc(CCC(=O)OC[C@H]2O[C@@H](Oc3c(-c4ccc(O)c(O)c4)oc4cc(O)cc(O)c4c3=O)[C@H](OC(=O)CCc3ccc(OCC)cc3)[C@@H](O)[C@H]2O)cc1,8 µg/mL,16 µg/mL,16 µg/mL,8 µg/mL,4 µg/mL,4 µg/mL,2 µg/mL,8 µg/mL,8 µg/mL,> 128 µg/mL,> 128 µg/mL,5390 nM,2990 nM,> 12 µM,
O=C(CCCCc1ccc(F)cc1)OC[C@H]1O[C@@H](Oc2c(-c3ccc(O)c(O)c3)oc3cc(O)cc(O)c3c2=O)[C@H](OC(=O)CCCCc2ccc(F)cc2)[C@@H](O)[C@H]1O,4 µg/mL,16 µg/mL,16 µg/mL,16 µg/mL,4 µg/mL,4 µg/mL,2 µg/mL,16 µg/mL,8 µg/mL,> 128 µg/mL,> 128 µg/mL,5020 nM,4050 nM,> 12 µM,
CC(=O)OC[C@H]1O[C@@H](Oc2cc(O)c3c(=O)c(O[C@@H]4O[C@H](COC(C)=O)[C@H](OC(C)=O)[C@H](OC(C)=O)[C@H]4OC(C)=O)c(-c4ccc(O)c(O)c4)oc3c2)[C@H](OC(C)=O)[C@@H](OC(C)=O)[C@H]1OC(C)=O,128 µg/mL,64 µg/mL,64 µg/mL,128 µg/mL,128 µg/mL,128 µg/mL,128 µg/mL,> 128 µg/mL,128 µg/mL,> 128 µg/mL,> 128 µg/mL,,,,Ratio (Enterococcus [19]): 2
O=C(OC[C@H]1O[C@@H](Oc2c(-c3ccc(O)c(O)c3)oc3cc(O)cc(O)c3c2=O)[C@H](OC(=O)c2ccc(F)cc2)[C@@H](O)[C@H]1O)c1ccc(F)cc1,4 µg/mL,4 µg/mL,4 µg/mL,2 µg/mL,2 µg/mL,2 µg/mL,8 µg/mL,8 µg/mL,4 µg/mL,> 128 µg/mL,> 128 µg/mL,380 nM,520 nM,11 µM,
O=C(CCc1ccc(F)cc1)Oc1cc(O)c2c(=O)c(OC(=O)CCc3ccc(F)cc3)c(-c3ccc(O)c(O)c3)oc2c1,64 µg/mL,64 µg/mL,32 µg/mL,32 µg/mL,16 µg/mL,16 µg/mL,16 µg/mL,32 µg/mL,32 µg/mL,64 µg/mL,64 µg/mL,720 nM,290 nM,6.76 µM,Ratio (Enterococcus [19]): 2
O=c1c(O[C@@H]2O[C@H](CO)[C@H](O)[C@H](O)[C@H]2O)c(-c2ccc(O)c(O)c2)oc2cc(O[C@@H]3O[C@H](CO)[C@H](O)[C@H](O)[C@H]3O)cc(O)c12,> 128 µg/mL,> 128 µg/mL,> 128 µg/mL,> 128 µg/mL,> 128 µg/mL,> 128 µg/mL,> 128 µg/mL,> 128 µg/mL,> 128 µg/mL,32 µg/mL,32 µg/mL,260 nM,200 nM,5.34 µM,
O=C(Cc1ccc(F)cc1)OC[C@H]1O[C@@H](Oc2c(-c3ccc(O)c(O)c3)oc3cc(O)cc(O)c3c2=O)[C@H](OC(=O)Cc2ccc(F)cc2)[C@@H](O)[C@H]1O,1 µg/mL,0.5 µg/mL,0.5 µg/mL,1 µg/mL,1 µg/mL,1 µg/mL,1 µg/mL,8 µg/mL,1 µg/mL,> 128 µg/mL,> 128 µg/mL,1050 nM,460 nM,10.2 µM,
Cc1ccc(CC(=O)OC[C@H]2O[C@@H](Oc3c(-c4ccc(O)c(O)c4)oc4cc(O)cc(O)c4c3=O)[C@H](OC(=O)Cc3ccc(C)cc3)[C@@H](O)[C@H]2O)cc1,4 µg/mL,8 µg/mL,4 µg/mL,4 µg/mL,2 µg/mL,2 µg/mL,8 µg/mL,16 µg/mL,2 µg/mL,> 128 µg/mL,> 128 µg/mL,2210 nM,2690 nM,10.5 µM,
Cc1ccc(CCC(=O)Oc2cc(O)c3c(=O)c(OC(=O)CCc4ccc(C)cc4)c(-c4ccc(O)c(O)c4)oc3c2)cc1,64 µg/mL,64 µg/mL,64 µg/mL,16 µg/mL,32 µg/mL,32 µg/mL,32 µg/mL,32 µg/mL,32 µg/mL,64 µg/mL,64 µg/mL,1660 nM,440 nM,8.59 µM,Ratio (Enterococcus [19]): 2
